For 34 compounds, EC50 and ED50 results are on record in ChEMBL document CHEMBL1122683, “Histamine H2 receptor antagonists. 1. Synthesis of N-cyano and N-carbamoyl amidine derivatives and their biological activities” (1984).

pEC50: −log10 of the molar value.

As usually defined, the ED50 is the midpoint of the dose-response relation. Read a low ED50 as greater potency.

The species entered for one test is Cavia porcellus. As to the kind of experiment: Dose representing 50% inhibition of positive chronotropic response to histamine in guinea pig atrium (5 x 10e -6M). It is filed as functional. Conditions: Cardiac atrium, read-out: ED50 (the source's name). In outline:
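Isolated right atria from guinea pig, three to four preparations per compound. Test agent added 10 min ahead of histamine (5 × 10⁻⁶ M). Read-out is inhibition of the histamine-induced rise in atrial rate. Percent inhibition plotted against log concentration, and the 50%-inhibiting dose read from that curve; means ± SE.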

Another test deals with Canis familiaris. The test can be described thus: Reduction in acid response to histamine(160 ug/kg/h i.v.) in anesthetized dogs with acute gastric fistula. Type of test: functional. Conditions: Canis lupus familiaris, Stomach, iv. In outline:
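Mongrel dogs of 8–10 kg, fasted 24 h and anesthetized with pentobarbital 30 mg/kg i.v. Pylorus and esophagus ligated, with a stainless steel cannula in the stomach. Histamine infused at 160 μg/(kg h), drugs given i.v., gastric juice collected every 15 min. Inhibition taken from predrug minus minimum acid output (within 45 min). ED50 from a semilog dose-response plot.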

In the case of `CC(=N)Nc1nc(CSCCC(=N)NC#N)cs1`, the pEC50 in the test filed under Cavia porcellus was 5.04. Take `C/N=C(/CCSCc1ccc(CN(C)C)o1)NC#N`: the ED50 in the test with Canis familiaris was greater than 10 mg/kg. Also, the pEC50 in the test listed under Cavia porcellus is 3.77. As to `N#CNC(=N)CCSCc1noc(NC(=N)N)n1`, the pEC50 in the test filed under Cavia porcellus was less than 4.00.

The compound `N#CNC(=N)CCCCc1csc(NC(=N)N)n1` had an ED50 in the test on Canis familiaris of 0.022 mg/kg. For the same compound, the pEC50 in the test listed under Cavia porcellus was 6.92.

For the compound `CN(C)Nc1nc(CSCCC(=N)NC#N)cs1`, the pEC50 in the test filed under Cavia porcellus is less than 4.00. The same measure, in the same setting: as for `N#CNC(=N)CCSCc1ccc(CN2CCCCC2)o1`, the figure is 4.46. With `Cl.Cl.N=C(N)Nc1nc(CSCCC(=N)NC(N)=O)cs1`, the ED50 in the test with Canis familiaris came out at 0.0064 mg/kg. For the same compound, the pEC50 in the test filed under Cavia porcellus was 7.13. The matching figures for `CN(C)Cc1cccc(OCCCC(=N)NC#N)c1`: 9 mg/kg and 4.70.

For `N#CNC(=N)CCCOc1cccc(CN2CCCCC2)c1`, the ED50 with Canis familiaris amounted to 2.3 mg/kg. Also, the pEC50 in the test filed under Cavia porcellus was 5.33.

The compound `Cl.Cl.N=C(CCSCc1c[nH]cn1)NC(N)=O` yielded an ED50 in the test with Canis familiaris of 1.3 mg/kg. Moreover, the pEC50 in the test filed under Cavia porcellus is 5.28. For `C/N=C(/N)Nc1nc(CSCCC(=N)NC(N)=O)cs1.Cl.Cl`, in that order: 0.046 mg/kg and 6.49. For the compound `Cc1[nH]cnc1CSCCC(=N)NC#N`, in the test filed under Cavia porcellus, the pEC50 is less than 4.00.

As for `N=C(CCSCc1[nH]cnc1C(F)(F)F)NC(N)=O`, in the test listed under Cavia porcellus, the pEC50 is less than 4.00. Same read-out and setting: as for `N#CNC(=N)CCSCc1nc[nH]n1`, the figure is less than 4.00. `Cc1[nH]cnc1CSCCC(=N)NC(N)=O.Cl.Cl`: the ED50 with Canis familiaris was 0.22 mg/kg. Further, in the test filed under Cavia porcellus, the pEC50 is 6.05. Regarding `NC(=O)CCSCc1csc(N=C(N)N)n1`, in the test listed under Cavia porcellus, the pEC50 was 6.00. As for `N#CNC(=N)CCSCc1csc(NC(=N)N)n1`, in the test on Canis familiaris, the 50% effective dose (ED50) is 0.018 mg/kg. Besides, the pEC50 in the test filed under Cavia porcellus was 6.74. The matching figures for `Cl.Cl.N=C(CCSCc1nc[nH]n1)NC(N)=O`: 6.9 mg/kg and 4.39.

In the test with Canis familiaris, `CCc1[nH]cnc1CSCCC(=N)NC(N)=O.Cl.Cl` displayed an ED50 of 0.33 mg/kg. For the same compound, in the test listed under Cavia porcellus, the pEC50 is 5.70.

As to `C/N=C(/NC)Nc1nc(CSCCC(=N)NC#N)cs1`, in the test filed under Cavia porcellus, the pEC50 was less than 4.00.

Consider `C/N=C(/CCSCc1csc(N=C(N)N)n1)NC#N`, for which the 50% effect level with Canis familiaris (ED50) was put at a dose of 0.39 mg/kg. Also, in the test filed under Cavia porcellus, the pEC50 was 6.01. As to `C#CC/N=C(/CCSCc1nc[nH]c1C)NC#N`, the pEC50 in the test filed under Cavia porcellus was less than 4.00.

On to `N#CNC(=N)CCSCc1ccccn1`, for which, in the test filed under Cavia porcellus, the pEC50 was less than 4.00. The same measure, in the same setting: the value for `CC(=N)Nc1nc(CSCCC(=N)NC(N)=O)cs1` was 5.60. Take `N#CNC(=N)CCCOc1cccc(CN2CCCC2)c1`: it took a dose of 3.5 mg/kg to reach the 50% effect level in the test with Canis familiaris (ED50). Also, in the test filed under Cavia porcellus, the pEC50 is 4.89. As for `N#C/N=C(\N)CCSCc1csc(N)n1`, the pEC50 in the test listed under Cavia porcellus was less than 4.00. The same measure, in the same setting: as for `N#CNC(=N)CCSCc1ccc(CN2CCOCC2)o1`, the figure is less than 4.00; as for `N=C(N)Nc1nc(CSCCC(=N)NC(N)=O)no1`, 4.59.

Compound `CN(C)Cc1ccc(CSCCC(=N)NC#N)o1` had a 50% effective dose (ED50) in the test with Canis familiaris of 0.28 mg/kg. Besides, in the test filed under Cavia porcellus, the pEC50 was 5.68. For `Cl.Cl.N=C(CCSCc1ccccn1)NC(N)=O`, in that order: 2.5 mg/kg and 4.92. Regarding `C/N=C(/N)Nc1nc(CSCCC(=N)NC#N)cs1`, the pEC50 in the test listed under Cavia porcellus was 5.92.

Turning to `C/N=C(/CCSCc1[nH]cnc1C)NC#N`, in the test filed under Cavia porcellus, the pEC50 is less than 4.00. On to `CN(C)Cc1ccc(CSCCC(=N)NC#N)s1`, for which, in the test with Canis familiaris, the ED50 was determined as 4.4 mg/kg. Moreover, in the test listed under Cavia porcellus, the pEC50 is 4.89. The matching figures for `CN/C(=N\CCSCc1nc[nH]c1C)NC#N` [CIMETIDINE]: 0.33 mg/kg and 5.57.
